STAT3 activator: increases IL-6 driven STAT3 reporter signal | U3A cells, IL-6 STAT3-luciferase reporter, luminescence; 100% = signal with IL-6 EC80 alone | activation (% of control), % at 5.6 µM | 190,000 tested, 0.91% active | AID 871;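 active = activation above the screen-wide mean of compound activation plus 3 SD, cut at about 130% in these data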
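Material: STAT3-luciferase reporter U3A cells. Controls: IL-6-treated wells, 100% activation. Read-out: % activation versus median of IL-6-stimulated wells. Probe or stimulus: IL-6 stimulus at 33 ng/mL final. Timing: compound 1 h, then IL-6 6 h at 37 °C. Signal: reporter luminescence signal.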
TRAIL sens C8: sensitizes caspase-8 expressing cells to TRAIL. NB7+C8 cells + TRAIL, ATPlite viability luminescence. inhibition (viability loss, TRAIL sensitization), % at 10 µM. 360,000 tested, 1% active;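 active = compounds causing at least 50% loss of cell viability in the single-dose screen, relative to plate controls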
STAT1 inh: reduces IFN-gamma driven STAT1 reporter signal; inhibition, % at 5.5 µM; NIH 3T3 STAT1-luciferase reporter, luminescence; AID 920; 200,000 tested, 0.35% active;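 active = inhibition above a set limit, the mean inhibition across all tested compounds plus 3 SD, cut at about 34% in these data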
STAT3 inh-1: STAT3 signaling inhibition | U3A cells, IL-6 STAT3-luciferase reporter, luminescence; host cell line lacks STAT1 | inhibition, % at 5.5 µM | 190,000 tested, 0.89% active | AID 862;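 active = inhibition above the mean inhibition across all screened compounds plus 3 SD, cut at about 44% in these data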
PPC-1+TRAIL kill: PPC-1 cancer cell killing with TRAIL present; PPC-1 cells + TRAIL, ATPLite viability luminescence; cell killing (% activity), % at 4 µM or 5 µM; 220,000 tested, 0.41% active; AID 1443;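 active = cell killing above 50% in the first pass at 4 µM, then a duplicate retest at 5 µM averaging 50% or more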
HSP90 refold inh: inhibitors of HSP90 luciferase refolding in rabbit reticulocyte lysate. luciferase refolding luminescence, 3 h. inhibition, % at 5.6 µM. 290,000 tested, 0.91% active. AID 1789;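 active = inhibition above the screen-wide mean plus 3 SD, computed separately per campaign, cut at about 16% in these data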;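 note: inhibitors lower the luminescence because luciferase stays unfolded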
STAT3 inh-2: confirmation of STAT3 signaling inhibitors. shares compounds with STAT3 inh-1. U3A cells, IL-6 STAT3 luciferase reporter, luminescence; cell line lacks STAT1. inhibition, % at 5.7 µM. 1,200 tested, 45% active. AID 1265;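 active = inhibition above the hit cutoff computed for the primary STAT3 screen, cut at about 44% in these data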
NFkB inh STAT3ct: NF-kappaB inhibition in STAT3 inhibitor counter-screen | AID 1308 | inhibition, % at 5.7 µM | shares compounds with STAT3 inh-1 | HEK293T NF-kB luciferase reporter, TNF-alpha induced | 1,200 tested, 36% active;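 active = inhibition above the mean of solvent-only control wells plus 3 SD, cutoff set per campaign, cut at about 13% in these data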
STAT1 inh 2: inhibits STAT1, counter-screen to STAT3 inhibitors; shares compounds with STAT3 inh-1; NIH 3T3 STAT1-luciferase reporter, IFN-gamma induced, luminescence; inhibition, % at 5.7 µM; 1,200 tested, 27% active; AID 1317;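 active = inhibition above the mean plus 3 SD of solvent-only control wells, limit set per screening run, cut at about 16% in these data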
Hits are given with their value; – = inactive; · = no result shown. This is a sample that favours compounds with a hit; in the whole collection about 2.3% have one here.

SMILES | STAT3 activator | TRAIL sens C8 | STAT1 inh | STAT3 inh-1 | PPC-1+TRAIL kill | HSP90 refold inh | STAT3 inh-2 | NFkB inh STAT3ct | STAT1 inh 2
CN1CCN(c2oc(-c3ccccc3F)nc2S(=O)(=O)c2ccc(Cl)cc2)CC1 | · | – | · | · | · | – | · | · | ·
Cc1ccc(S(=O)(=O)N(C)CCCC(=O)Nc2ccncc2)cc1 | – | – | – | 50.5 | – | – | – | – | –
CCN(CC)S(=O)(=O)c1cc(C(=O)Nc2ccncc2)ccc1Cl | – | – | – | 56 | – | – | – | – | 17
NC(=O)c1ccsc1NC(=O)COC(=O)Cc1cccc2ccccc12 | – | – | – | 75 | – | – | 74 | 19 | 20
CCCCCc1ccc(-c2cn(Cc3ccc(C(=O)c4ccccc4)cc3)nn2)cc1 | · | – | · | · | · | – | · | · | ·
Cn1cc(CC(=O)NC2CCCCC2)c2ccccc21 | – | – | – | – | – | – | · | · | ·
O=C(/C=C\Nc1cccc(F)c1)c1cccs1 | – | – | – | – | – | – | · | · | ·
Cc1cc(=S)[nH]c2ccccc12 | – | – | – | – | – | – | · | · | ·
CCOC(=O)CSc1nc(C)nc2c1sc1nc(C)c(C(C)=O)c(-c3ccc(OC)cc3)c12 | – | – | – | – | – | – | · | · | ·
O=C(/C=C/Nc1ccc(F)cc1F)c1cccs1 | – | 93 | – | 66 | 63 | – | 54 | 55 | 33
COc1ccc(Cc2nc3ccc(C(=O)NCCc4ccncc4)cc3o2)cc1OC | · | – | · | · | · | – | · | · | ·
Nc1nc(Br)c2c(F)cccc2c1-c1ccccc1 | – | – | – | 46.4 | – | – | – | – | –
CC(=O)c1cn(CC(=O)Nc2ccccc2C)c2ccccc12 | – | – | – | 44 | – | – | 44 | – | –
CCc1ccc(OCc2nc(-c3ccccn3)no2)c(Br)c1 | – | 55 | – | 56 | – | – | – | – | –
COc1ccc(NC(=O)C(C)N2c3cccc4cccc(c34)S2(=O)=O)cc1OC (stereo not given) | – | – | – | 46 | – | – | – | – | 22
Cc1ccc(NC(=O)COc2nc(C)cs2)cc1 | – | – | – | – | – | – | · | · | ·
C=CCN=C1NN=C(c2cc(C)n(CCOC)c2C)CS1 | – | – | – | 77.6 | – | – | – | – | –
CC1CCC2C(=O)N(c3ccc(Cc4ccncc4)cc3)C(=O)C2C1 (stereo not given) | – | – | – | 73.7 | – | – | 70.4 | 23.3 | 21.4
O=C(CCc1ccc(S(=O)(=O)N2CCOCC2)cc1)Nc1nc(COc2ccccc2)cs1 | – | – | – | 46 | – | – | – | – | –
CCOC(=O)Cn1c(C)c(C#N)c2ccccc21 | – | – | – | – | – | – | · | · | ·
CC(=O)C1=C(C)NC(=O)NC1c1cccs1 (stereo not given) | – | – | – | – | – | – | · | · | ·
CCOC(=O)c1sc(NC(=O)c2cc3c(s2)CCC(C)C3)nc1C (stereo not given) | – | – | – | 56 | – | – | – | – | –
COc1ccc(C(=O)Nc2ccc(-c3ccc(C)o3)cc2)cc1S(=O)(=O)N1CCOCC1 | – | – | – | 70.2 | – | – | 71.3 | 28.3 | –
Cc1cccc(CN2C(=O)c3ccccc3Sc3ccc(C(=O)O)cc32)c1 | · | – | · | · | – | – | · | · | ·
Cc1nn(-c2ccc(F)cc2)c2nc(N)c(C#N)c(-c3ccc(O)c(O)c3)c12 | · | – | · | · | · | – | · | · | ·
N#Cc1ccccc1COc1ccc(/C=C/C(=O)O)cc1 | – | – | – | 47.5 | – | – | – | 16.0 | –
C#CCN(C[C@@H]1[C@@H](OC(=O)NC2CCCC2)[C@@H](OC(=O)NC2CCCC2)Cn2c(=O)ccc(=O)n21)S(=O)(=O)c1ccc(C)cc1 | · | – | · | · | · | · | · | · | ·
CCOC(=O)C(C)Sc1nc(-c2cccs2)ccc1C#N (stereo not given) | – | – | – | – | – | – | · | · | ·
CC(=O)Nc1ccc(NC2=CC(=O)c3ccccc3C2=O)cc1 | · | – | · | · | · | – | · | · | ·

Bioassay records deposited in PubChem by several laboratories.
